# Measured values published in ChEMBL document CHEMBL4014344, “Discovery of the Soluble Guanylate Cyclase Stimulator Vericiguat (BAY 1021189) for the Treatment of Chronic Heart Failure” (J Med Chem, 2017).
# Legend:
# [1] = molecular target: T1, Guanylate cyclase soluble subunit alpha-1 (Rattus norvegicus) (UniProt P19686); assay: Stimulation of rat recombinant sGCalpha1 subunit expressed in CHO cells using alpha-[32P]GTP as substrate assessed as >=3 fold increase in [32P]cGMP formation after 10 mins by radioimmunoassay; format: cell-based
# T1 sequence (whole entry): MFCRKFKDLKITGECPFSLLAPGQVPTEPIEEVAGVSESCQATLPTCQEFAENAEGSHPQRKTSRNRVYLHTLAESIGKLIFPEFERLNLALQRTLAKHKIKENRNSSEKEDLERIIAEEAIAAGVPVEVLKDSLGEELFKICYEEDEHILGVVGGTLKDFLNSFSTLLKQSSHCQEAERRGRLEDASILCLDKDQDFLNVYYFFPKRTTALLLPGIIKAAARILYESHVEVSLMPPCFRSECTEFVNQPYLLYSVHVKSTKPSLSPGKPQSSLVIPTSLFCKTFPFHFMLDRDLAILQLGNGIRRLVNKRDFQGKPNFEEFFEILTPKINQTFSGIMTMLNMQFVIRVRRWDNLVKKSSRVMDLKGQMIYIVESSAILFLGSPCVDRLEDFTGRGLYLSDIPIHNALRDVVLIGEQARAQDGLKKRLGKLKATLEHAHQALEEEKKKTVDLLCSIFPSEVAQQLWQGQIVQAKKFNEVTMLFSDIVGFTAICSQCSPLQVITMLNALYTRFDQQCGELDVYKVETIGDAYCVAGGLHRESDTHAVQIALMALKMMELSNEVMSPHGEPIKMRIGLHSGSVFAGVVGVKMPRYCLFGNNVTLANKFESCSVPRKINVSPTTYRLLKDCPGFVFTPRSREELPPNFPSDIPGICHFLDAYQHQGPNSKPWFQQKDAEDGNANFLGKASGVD
# [2] = Clearance in rat hepatocytes at 1 uM up to 90 mins by LC-MS/MS analysis; format: ADME, cell-based, Hepatocyte
# In short: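 Rat hepatocytes at 1 × 10^6 viable cells/mL (trypan blue-corrected) in Williams' medium E, 1 μM substrate, MeCN ≤1%, 37 °C, pH 7.4. Sampled at 2−90 min, quenched with MeCN, analysed by LC-MS/MS.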
# [3] = Clearance in iv dosed Wistar rat blood after 24 hrs by LC-MS analysis; format: ADME, organism-based; conditions: whole blood
# In short: (§1)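 Male Wistar rats and female beagle dogs. iv in plasma/DMSO (rat) or H2O/PEG 400/EtOH (dog). Oral gavage in H2O/PEG 400/EtOH for both. Rats jugular-catheterised ≥1 d before dosing. Usually >10 blood samples, at least two after 24 h. Plasma quantified by LC-MS with internal standard. CL, t1/2, Vss and F calculated from plasma curves. Blood clearance via blood/plasma ratio (20 min blood incubation).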
# [4] = Efflux ratio of apparent permeability in human Caco2 cells; format: ADME, cell-based; conditions: Caco-2
# In short: (§2)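 Caco-2 cells grown 14−16 d on inserts. Compound dissolved in DMSO and diluted to final 2 μM in HBSS with glucose (19.9 mM) and HEPES (9.8 mM). Added apically (A−B) or basolaterally, incubated 2 h at 37 °C. Both compartments analysed by LC-MS to calculate Papp. Efflux ratio = Papp B−A/Papp A−B. Lucifer yellow monolayer integrity check.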
# [5] = Apparent permeability across apical to basolateral side in human Caco2 cells at 2 uM after 2 hrs by LC-MS analysis; format: ADME, cell-based; conditions: Caco-2; in short: as §2
# [6] = Oral bioavailability in Wistar rat administered via oral gavage after 24 hrs by LC-MS analysis; format: ADME, organism-based; conditions: in vivo; in short: as §1
# [7] = Volume of distribution at steady state in iv dosed Wistar rat after 24 hrs by LC-MS analysis; format: ADME, organism-based; conditions: in vivo, read-out: Vdss; in short: as §1
# [8] = Clearance in iv dosed Beagle dog blood after 24 hrs by LC-MS analysis; format: ADME, organism-based, Canis lupus familiaris; conditions: whole blood; in short: as §1
# [9] = Oral bioavailability in Beagle dog administered via oral gavage after 24 hrs by LC-MS analysis; format: ADME, organism-based, Canis lupus familiaris; conditions: in vivo; in short: as §1
# [10] = Terminal half life in iv dosed Wistar rat blood after 24 hrs by LC-MS analysis; format: ADME, organism-based; conditions: whole blood, read-out: beta t1/2 (converted); in short: as §1
# [11] = Volume of distribution at steady state in iv dosed Beagle dog after 24 hrs by LC-MS analysis; format: ADME, organism-based, Canis lupus familiaris; conditions: in vivo, read-out: Vdss; in short: as §1
# [12] = Terminal half life in iv dosed Beagle dog blood after 24 hrs by LC-MS analysis; format: ADME, organism-based, Canis lupus familiaris; conditions: whole blood, read-out: beta t1/2 (converted); in short: as §1
# [13] = Plasma clearance in iv dosed Beagle dog after 24 hrs by LC-MS analysis; format: ADME, organism-based, Canis lupus familiaris
# In short: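 Female beagle dogs were dosed iv in an H2O/PEG 400/EtOH formulation. Blood was collected into heparinized tubes, and plasma was obtained by centrifugation at 1000g and stored at −20 °C if needed. Drug was quantified by LC-MS (selected ion monitoring or high-resolution) against an internal standard. Clearance was calculated from the plasma concentration–time course.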
# Saphenous artery [14] = assay: Vasorelaxant activity in nirate-tolerant Chinchilla rabbit saphenous artery ring administered at the beginning of the last resting period of 28 mins in presence of sorbide dinitrate; format: functional; conditions: Oryctolagus cuniculus
# Saphenous artery [15] = assay: Vasorelaxant activity in normal Chinchilla rabbit saphenous artery ring administered at the beginning of the last resting period of 28 mins; format: functional; conditions: Oryctolagus cuniculus
smiles,measurement,setting,value
Nc1nc(-c2nn(Cc3ccccc3F)c3ncccc23)nc(N)c1N1C[C@H](C(F)(F)F)OC1=O,MEC,[1],0.2 µM
COC(=O)N(Cc1ccc(F)cc1)c1c(N)nc(-c2nn(Cc3ccccc3F)c3ncccc23)nc1N,CLhep predicted at 1 µM,[2],40 mL/min/kg
same,MEC,[1],0.7 µM
COC(=O)Nc1c(N)nc(-c2nn(Cc3ccccc3F)c3nnccc23)nc1N,CLhep predicted at 1 µM,[2],< 1.67 mL/min/kg
same,MEC,[1],2 µM
same,clearance,[3],63.3 mL/min/kg
CC(C)OC(=O)Nc1c(N)nc(-c2nn(Cc3ccccc3F)c3ncccc23)nc1N,CLhep predicted at 1 µM,[2],15 mL/min/kg
same,MEC,[1],0.8 µM
CC1(C)CN(c2c(N)nc(-c3nn(Cc4ccccc4F)c4ncccc34)nc2N)C(=O)O1,CLhep predicted at 1 µM,[2],21.7 mL/min/kg
same,MEC,[1],0.2 µM
Nc1nc(-c2nn(Cc3ccccc3F)c3ncccc23)nc(N)c1NC(=O)OCC(F)(F)F,CLhep predicted at 1 µM,[2],35 mL/min/kg
same,MEC,[1],0.2 µM
COC(=O)Nc1c(N)nc(-c2nn(Cc3ccccc3F)c3ncccc23)nc1N,CLhep predicted at 1 µM,[2],1.67 mL/min/kg
same,MEC,[1],0.3 µM
same,efflux ratio,[4],5
same,"Papp A→B at 2 h, 2 µM",[5],7.9 ×10⁻⁶ cm/s
COC(=O)Nc1c(N)nc(-c2nc(Cc3ccccc3F)c3ncccn23)nc1N,MEC,[1],1.7 µM
same,clearance,[3],30 mL/min/kg
COC(=O)Nc1c(N)nc(-n2nc(Cc3ccccc3F)c3ncc(F)cc32)nc1N,bioavailability,[6],26%
same,CLhep predicted at 1 µM,[2],1.67 mL/min/kg
same,Vd,[7],0.5 L/kg
same,clearance,[8],3.33 mL/min/kg
same,bioavailability,[9],56%
same,half-life,[10],1.5 h
same,MEC,[1],0.5 µM
same,clearance,[3],5 mL/min/kg
same,Vd,[11],1 L/kg
same,half-life,[12],4.1 h
COC(=O)Nc1c(N)nc(-n2nc(Cc3ccccc3F)c3ncccc32)nc1N,CLhep predicted at 1 µM,[2],< 1.67 mL/min/kg
same,MEC,[1],1.2 µM
same,clearance,[3],16.7 mL/min/kg
Nc1nc(-c2nn(Cc3ccccc3F)c3ncccc23)nc(N)c1N1C[C@@H](C(F)(F)F)OC1=O,CLhep predicted at 1 µM,[2],26.7 mL/min/kg
same,MEC,[1],0.03 µM
COC(=O)N(CCO)c1c(N)nc(-c2nn(Cc3ccccc3F)c3ncccc23)nc1N,CLhep predicted at 1 µM,[2],61.7 mL/min/kg
same,MEC,[1],0.3 µM
COC(=O)Nc1c(N)nc(-c2nc(Cc3ccccc3F)n3ncccc23)nc1N,clearance,[13],15 mL/min/kg
same,bioavailability,[6],37%
same,CLhep predicted at 1 µM,[2],< 1.67 mL/min/kg
same,Vd,[7],0.3 L/kg
same,half-life,[10],0.5 h
same,MEC,[1],0.7 µM
same,clearance,[3],15 mL/min/kg
same,Vd,[11],2 L/kg
same,half-life,[12],1.8 h
CCN(C(=O)OC)c1c(N)nc(-c2nn(Cc3ccccc3F)c3ncccc23)nc1N,CLhep predicted at 1 µM,[2],11.7 mL/min/kg
same,MEC,[1],0.2 µM
Nc1nc(-c2nn(Cc3ccccc3F)c3ncccc23)nc(N)c1N1CCOC1=O,CLhep predicted at 1 µM,[2],6.67 mL/min/kg
same,MEC,[1],0.3 µM
Nc1nc(-c2nn(Cc3ccccc3F)c3ncccc23)nc(N)c1NC(=O)OC1CCC1,CLhep predicted at 1 µM,[2],23.3 mL/min/kg
same,MEC,[1],0.2 µM
same,efflux ratio,[4],25
same,"Papp A→B at 2 h, 2 µM",[5],2.3 ×10⁻⁶ cm/s
COC(=O)N(CC(F)F)c1c(N)nc(-c2nn(Cc3ccccc3F)c3ncccc23)nc1N,CLhep predicted at 1 µM,[2],6.67 mL/min/kg
same,MEC,[1],0.1 µM
Nc1nc(-c2nn(Cc3ccccc3F)c3ncccc23)nc(N)c1NC(=O)OCC1CC1,CLhep predicted at 1 µM,[2],23.3 mL/min/kg
same,MEC,[1],0.2 µM
COC(=O)N(CC(F)(F)F)c1c(N)nc(-c2nn(Cc3ccccc3F)c3ncccc23)nc1N,CLhep predicted at 1 µM,[2],15 mL/min/kg
same,MEC,[1],0.1 µM
COC(=O)N(C)c1c(N)nc(-c2nn(Cc3ccccc3F)c3ncccc23)nc1N [RIOCIGUAT],clearance,[13],5 mL/min/kg
same,bioavailability,[6],46%
same,CLhep predicted at 1 µM,[2],3.33 mL/min/kg
same,Vd,[7],1.2 L/kg
same,bioavailability,[9],79%
same,half-life,[10],1.4 h
same,MEC,[1],0.03 µM
same,clearance,[3],21.7 mL/min/kg
same,Vd,[11],0.7 L/kg
same,half-life,[12],2.4 h
COC(=O)N(Cc1cccc(F)c1)c1c(N)nc(-c2nn(Cc3ccccc3F)c3ncccc23)nc1N,CLhep predicted at 1 µM,[2],53.3 mL/min/kg
same,MEC,[1],0.2 µM
O=[N+]([O-])OCC(CO[N+](=O)[O-])O[N+](=O)[O-] [NITROGLYCERIN],IC50,Saphenous artery [14],9.6 nM
same,IC50,Saphenous artery [15],1.9 nM
Nc1nc(-c2nn(Cc3ccccc3F)c3ncccc23)nc(N)c1NC(=O)OC1COC1,CLhep predicted at 1 µM,[2],1.67 mL/min/kg
same,MEC,[1],2.3 µM
same,efflux ratio,[4],74
same,"Papp A→B at 2 h, 2 µM",[5],0.2 ×10⁻⁶ cm/s
COC(=O)N(Cc1ccccc1F)c1c(N)nc(-c2nn(Cc3ccccc3F)c3ncccc23)nc1N,CLhep predicted at 1 µM,[2],53.3 mL/min/kg
same,MEC,[1],0.1 µM
